Measured values from ChEMBL document CHEMBL3244395, “Antimycotic imidazoles. 2. Synthesis and antifungal properties of esters of 1-[2-hydroxy(mercapto)-2-phenylethyl]-1H-imidazoles” (J Med Chem, 1978).

How the values were obtained:
[1] = Lipophilic-hydrophilic balance, Rm of the compound assessed as change in compound Rm to miconazole Rm by reverse-phase TLC method; type: physicochemical; details: silicone oil-impregnated silica gel, MeCN-H2O-AcOH
Nannizzia gypsea = assay: Antifungal activity against Microsporum gypseum assessed as lowest concentration required for total inhibition broth dilution assay; type: functional; details: read-out: MIC100
Method in brief: (§1)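 Broth dilution against dermatophytes, C. albicans ATCC 10231 and 14053, and C. neoformans. The end point is the lowest concentration with total inhibition. "<" marks the lowest level tested, and ">" marks partial growth at that dilution.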

Epidermophyton floccosum = assay: Antifungal activity against Epidermophyton floccosum assessed as lowest concentration required for total inhibition broth dilution assay; type: functional; details: read-out: MIC100; method in brief: as §1
[2] = system: Trichophyton mentagrophytes; assay: Antifungal activity against Trichophyton mentagrophytes assessed as lowest concentration required for total inhibition broth dilution assay; type: functional; details: read-out: MIC100; method in brief: as §1
Candida albicans [3] = assay: Antifungal activity against Candida albicans ATCC 10231 assessed as lowest concentration required for total inhibition by broth dilution assay; type: functional; details: read-out: MIC100; method in brief: as §1
Candida albicans [4] = assay: Antifungal activity against Candida albicans ATCC 14053 assessed as lowest concentration required for total inhibition by broth dilution assay; type: functional; details: read-out: MIC100; method in brief: as §1
Cryptococcus neoformans = assay: Antifungal activity against Cryptococcus neoformans assessed as lowest concentration required for total inhibition by broth dilution assay; type: functional; details: read-out: MIC100; method in brief: as §1
Staphylococcus aureus = assay: Antibacterial activity against Staphylococcus aureus ATCC 12600 assessed as lowest concentration required for total inhibition by broth microdilution assay; type: functional; details: for MIC: read-out: MIC100
Method in brief: (§2)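 Broth microdilution against the listed ATCC […] strains. The value is the lowest concentration giving total inhibition. "<" marks the lowest level tested, and ">" marks partial growth at that dilution.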

Enterococcus faecalis = assay: Antibacterial activity against Streptococcus faecalis ATCC 14506 assessed as lowest concentration required for total inhibition by broth microdilution assay; type: functional; details: for MIC: read-out: MIC100; method in brief: as §2
Cutibacterium acnes = assay: Antibacterial activity against Corynebacterium acnes ATCC 11828 assessed as lowest concentration required for total inhibition by broth microdilution assay; type: functional; details: for MIC: read-out: MIC100; method in brief: as §2
[5] = system: Erysipelothrix rhusiopathiae; assay: Antibacterial activity against Erysipelothrix insidiosa ATCC 19414 assessed as lowest concentration required for total inhibition by broth microdilution assay; type: functional; details: for MIC: read-out: MIC100; method in brief: as §2
Pasteurella multocida = assay: Antibacterial activity against Pasteurella multocida ATCC 19427 assessed as lowest concentration required for total inhibition by broth microdilution assay; type: functional; details: for MIC: read-out: MIC100; method in brief: as §2

Molecule | deltaRm [1] | MIC (Nannizzia gypsea) | MIC (Epidermophyton floccosum) | MIC [2] | MIC (Candida albicans [3]) | MIC (Candida albicans [4]) | MIC (Cryptococcus neoformans) | MIC100 (Staphylococcus aureus) | MIC100 (Enterococcus faecalis) | MIC100 (Cutibacterium acnes) | MIC100 [5] | MIC100 (Pasteurella multocida) | MIC (Staphylococcus aureus) | MIC (Enterococcus faecalis) | MIC (Cutibacterium acnes) | MIC [5] | MIC (Pasteurella multocida)
O=C(O)C(=O)O.S=C(OCc1ccccc1)SC(Cn1ccnc1)c1ccc(Cl)cc1Cl (stereo not drawn) | -0.21 | 10 µg/mL | < 0.1 µg/mL | 1 µg/mL | 30 µg/mL | 10 µg/mL | < 0.3 µg/mL |  |  |  |  |  |  |  |  |  | 
GENTAMICIN |  |  |  |  |  |  |  | 1 µg/mL | 30 µg/mL | 1 µg/mL | 30 µg/mL | < 0.1 µg/mL |  |  |  |  | 
CCCCCOC(=S)SC(Cn1ccnc1)c1ccc(Cl)cc1.O=C(O)C(=O)O (stereo not drawn) | 0.22 | 3 µg/mL | 0.3 µg/mL | 10 µg/mL | 30 µg/mL | 30 µg/mL | 3 µg/mL |  |  |  |  |  |  |  |  |  | 
CCCCOC(=O)SC(Cn1ccnc1)c1ccc(Cl)cc1Cl.O=[N+]([O-])O (stereo not drawn) | -0.14 | 30 µg/mL | < 0.1 µg/mL | 10 µg/mL | 30 µg/mL | 30 µg/mL | < 0.3 µg/mL |  |  |  |  |  |  |  |  |  | 
CCCCCOC(=S)SC(Cn1ccnc1)c1ccc(Cl)cc1Cl.O=[N+]([O-])O (stereo not drawn) | 0.37 | 3 µg/mL | < 0.1 µg/mL | 3 µg/mL | 3 µg/mL | 3 µg/mL | < 1 µg/mL |  |  |  |  |  | 3 µg/mL | 10 µg/mL | > 100 µg/mL | 100 µg/mL | 1 µg/mL
CC(C)(C)SC(=O)SC(Cn1ccnc1)c1ccc(Cl)cc1Cl.O=[N+]([O-])O (stereo not drawn) | 0.05 | 10 µg/mL | < 0.1 µg/mL | 3 µg/mL | 30 µg/mL | 30 µg/mL | 3 µg/mL |  |  |  |  |  | 3 µg/mL | 10 µg/mL | 100 µg/mL | 100 µg/mL | 1 µg/mL
O=[N+]([O-])O.S=C(OC1CCCCC1)SC(Cn1ccnc1)c1ccc(Cl)cc1Cl (stereo not drawn) | 0.43 | 3 µg/mL | < 0.1 µg/mL | 3 µg/mL | 3 µg/mL | 3 µg/mL | < 1 µg/mL |  |  |  |  |  |  |  |  |  | 
CCCCCCOC(=O)OC(Cn1ccnc1)c1ccc(Cl)cc1Cl.O=[N+]([O-])O (stereo not drawn) | -0.17 | 30 µg/mL | < 0.3 µg/mL | 30 µg/mL | 100 µg/mL | 100 µg/mL | 30 µg/mL |  |  |  |  |  |  |  |  |  | 
O=C(Sc1ccccc1)SC(Cn1ccnc1)c1ccc(Cl)cc1Cl.O=[N+]([O-])O (stereo not drawn) | -0.02 | 3 µg/mL | < 0.1 µg/mL | 10 µg/mL | 100 µg/mL | 100 µg/mL | < 1 µg/mL |  |  |  |  |  | 10 µg/mL | 30 µg/mL | > 100 µg/mL | 100 µg/mL | 3 µg/mL
O=C(/C=C/c1ccc(Cl)cc1)OC(Cn1ccnc1)c1ccc(Cl)cc1Cl.O=[N+]([O-])O (stereo not drawn) |  | 10 µg/mL | < 0.1 µg/mL | 10 µg/mL | > 300 µg/mL | > 300 µg/mL | < 1 µg/mL |  |  |  |  |  |  |  |  |  | 
CCCSC(=O)OC(Cn1ccnc1)c1ccc(Cl)cc1Cl.O=C(O)C(=O)O (stereo not drawn) |  | 30 µg/mL | < 0.1 µg/mL | 30 µg/mL | 300 µg/mL | 300 µg/mL | 3 µg/mL |  |  |  |  |  |  |  |  |  | 
CCCCCCCCOC(=O)OC(Cn1ccnc1)c1ccc(Cl)cc1Cl.O=[N+]([O-])O (stereo not drawn) | 0.4 | 10 µg/mL | < 0.1 µg/mL | 10 µg/mL | 300 µg/mL | 30 µg/mL | 3 µg/mL |  |  |  |  |  |  |  |  |  | 
CC(C)OC(=S)SC(Cn1ccnc1)c1ccc(Cl)cc1Cl.O=[N+]([O-])O (stereo not drawn) | -0.14 | 10 µg/mL | < 0.1 µg/mL | 10 µg/mL | 100 µg/mL | 30 µg/mL | < 0.3 µg/mL |  |  |  |  |  |  |  |  |  | 
O=C(Cc1ccc(Cl)cc1)OC(Cn1ccnc1)c1ccc(Cl)cc1Cl.O=[N+]([O-])O (stereo not drawn) | -0.41 | 100 µg/mL | < 0.1 µg/mL | 30 µg/mL | 100 µg/mL | 100 µg/mL | 3 µg/mL |  |  |  |  |  |  |  |  |  | 
O=C(/C=C/c1ccccc1)SC(Cn1ccnc1)c1ccc(Cl)cc1Cl.O=[N+]([O-])O (stereo not drawn) | -0.08 | 30 µg/mL | < 0.1 µg/mL | 10 µg/mL | 10 µg/mL | 10 µg/mL | < 1 µg/mL |  |  |  |  |  |  |  |  |  | 
O=C(Cc1ccc(F)cc1)SC(Cn1ccnc1)c1ccc(Cl)cc1Cl.O=[N+]([O-])O (stereo not drawn) |  | 30 µg/mL | < 0.1 µg/mL | 30 µg/mL | 100 µg/mL | 100 µg/mL | < 1 µg/mL |  |  |  |  |  |  |  |  |  | 
CCCCCCC(=O)OC(Cn1ccnc1)c1ccc(Cl)cc1Cl.O=[N+]([O-])O (stereo not drawn) | -0.16 | 30 µg/mL | < 0.1 µg/mL | 30 µg/mL | 100 µg/mL | 100 µg/mL | 3 µg/mL |  |  |  |  |  |  |  |  |  | 
O=C(SC(Cn1ccnc1)c1ccc(Cl)cc1Cl)c1ccccc1Cl.O=[N+]([O-])O (stereo not drawn) | -0.35 | 10 µg/mL | < 0.1 µg/mL | 10 µg/mL | 30 µg/mL | 30 µg/mL | < 1 µg/mL |  |  |  |  |  | 10 µg/mL | 30 µg/mL | > 100 µg/mL | 100 µg/mL | 1 µg/mL
Cc1ccc(C(=O)SC(Cn2ccnc2)c2ccc(Cl)cc2Cl)cc1.O=[N+]([O-])O (stereo not drawn) | -0.09 | 30 µg/mL | < 0.1 µg/mL | 10 µg/mL | 10 µg/mL | 10 µg/mL | < 1 µg/mL |  |  |  |  |  |  |  |  |  | 
CC(=O)SC(Cn1ccnc1)c1ccc(Cl)cc1Cl.O=[N+]([O-])O (stereo not drawn) |  | 100 µg/mL | 1 µg/mL | 100 µg/mL | 300 µg/mL | 300 µg/mL | 10 µg/mL |  |  |  |  |  |  |  |  |  | 
O=C(OC(Cn1ccnc1)c1ccc(Cl)cc1Cl)c1ccc(Cl)cc1Cl.O=[N+]([O-])O (stereo not drawn) | -0.24 | 30 µg/mL | < 0.1 µg/mL | 30 µg/mL | 300 µg/mL | 300 µg/mL | 3 µg/mL |  |  |  |  |  |  |  |  |  | 
CC(C)(C)c1ccc(C(=O)OC(Cn2ccnc2)c2ccc(Cl)cc2Cl)cc1.O=C(O)C(=O)O (stereo not drawn) | 0.16 | 10 µg/mL | 1 µg/mL | 10 µg/mL | 10 µg/mL | 10 µg/mL | 3 µg/mL |  |  |  |  |  |  |  |  |  | 
O=C(Cc1ccccc1)SC(Cn1ccnc1)c1ccc(Cl)cc1Cl.O=[N+]([O-])O (stereo not drawn) | -0.43 | 30 µg/mL | < 0.1 µg/mL | 30 µg/mL | 100 µg/mL | 100 µg/mL | < 1 µg/mL |  |  |  |  |  |  |  |  |  | 
O=C(Cc1ccc(Cl)cc1)SC(Cn1ccnc1)c1ccc(Cl)cc1Cl.O=[N+]([O-])O (stereo not drawn) |  | > 30 µg/mL | < 0.1 µg/mL | 30 µg/mL | 100 µg/mL | 100 µg/mL | < 1 µg/mL |  |  |  |  |  |  |  |  |  | 
CC(C)COC(=S)SC(Cn1ccnc1)c1ccc(Cl)cc1Cl.O=[N+]([O-])O (stereo not drawn) | 0.17 | 3 µg/mL | < 0.1 µg/mL | 3 µg/mL | 30 µg/mL | 10 µg/mL | < 0.3 µg/mL |  |  |  |  |  |  |  |  |  | 
